This is an account of results in ChEMBL document CHEMBL4261490, “Exploring the links between peptoid antibacterial activity and toxicity” (Medchemcomm, 2017).

Data set [1] can be described thus: Selectivity index, ratio of ED50 for human HepG2 cells to MIC for Staphylococcus aureus 3R7089 strain Oxford/ATCC 9144. Type of data set: toxicity. The following applies: read-out: Selectivity Index.
Data set [2] can be described thus: Selectivity index, ratio of ED50 for human HaCaT cells to MIC for Staphylococcus epidermidis clinical isolate. The class given is toxicity. The following applies: read-out: Selectivity Index.
Data set [3] in a line: Cytotoxicity against human HaCaT cells assessed as reduction in cell viability pretreated for 1 hr followed by DMEM addition measured after 24 hrs by alamar blue assay. Type of data set: cell-based. The note with it: read-out: ED50. In outline: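 HaCaT keratinocytes are grown in DMEM high glucose with 10% FBS and 1% P/S and seeded at 2x10^4 cells/well 24 h before treatment. Compound dilution series run 2–100 µM (5 mM DMSO stocks) in 50 µL for 1 h, then medium is added for 24 h at 37 °C, 5% CO2. alamarBlue is read after 1 h (Ex 540/Em 620). Triplicate, ≥2 occasions; ED50 from dose-response; amphotericin B positive control.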

Data set [4] in a line: Selectivity index, ratio of ED50 for human HaCaT cells to MIC for Pseudomonas aeruginosa PAO1 ATCC 15692. The note with it: read-out: Selectivity Index. The class given is toxicity.
A further data set concerns Escherichia coli. The data set can be described thus: Antibacterial activity against Escherichia coli K-12 W3110 ATCC 27325 incubated for 16 hrs under shaking condition. The class given is functional. The following applies: K-12 substr. W3110 ATCC 27325, 16 h. In outline:
(§1)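 Broth microdilution (Andrews method) in Iso-sensitest broth. Overnight cultures are adjusted to A650 0.07 (0.5 McFarland) and diluted ten-fold. Compounds come from 5 mM DMSO stocks, 2-fold serially diluted, final 2–100 μM in a 1:1 inoculum:compound mix. Incubation is 37 °C for 16 h with shaking. MIC is the lowest concentration giving complete growth inhibition, read by absorbance; triplicate.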

For the next data set, the system named is Pseudomonas aeruginosa. The data set can be described thus: Antibacterial activity against Pseudomonas aeruginosa PAO1 ATCC 15692 incubated for 16 hrs under shaking condition. The class given is functional. The note with it: PAO1 ATCC 15692, 16 h. In outline:
as §1

Data set [5] can be described thus: Selectivity index, ratio of ED50 for human HaCaT cells to MIC for Escherichia coli K-12 W3110 ATCC 27325. The class given is toxicity. The following applies: read-out: Selectivity Index.
Data set [6] can be described thus: Selectivity index, ratio of ED50 for human HepG2 cells to MIC for Staphylococcus epidermidis clinical isolate. The class given is toxicity. The following applies: read-out: Selectivity Index.
A short description of data set [7]: Cytotoxicity against human HepG2 cells assessed as reduction in cell viability pretreated for 1 hr followed by DMEM addition measured after 24 hrs by alamar blue assay. The class given is cell-based. The following applies: read-out: ED50. An outline of the steps:
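HepG2 cells are kept in DMEM high glucose with 10% heat-inactivated FBS and 1% P/S at 37 °C, 5% CO2, and seeded at 2x10^4 cells/well one day ahead. They are exposed to compounds (100 to 3 µM, from 5 mM DMSO stocks) in 50 µL for 1 h. Medium is then added and cells incubated 24 h. alamarBlue is read after 2 h (Ex 560/Em 600). Triplicate on ≥2 occasions; ED50 from dose-response; DMSO negative control.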
Background: Resazurin is reduced to fluorescent resorufin, in cell work by metabolically active cells.

The nature of data set [8]: Selectivity index, ratio of ED50 for human HaCaT cells to MIC for Staphylococcus aureus 3R7089 strain Oxford/ATCC 9144. The note with it: read-out: Selectivity Index. Type of data set: toxicity.
Data set [9] in a line: Selectivity index, ratio of ED50 for human HepG2 cells to MIC for Pseudomonas aeruginosa PAO1 ATCC 15692. Type of data set: toxicity. The note with it: read-out: Selectivity Index.
The nature of data set [10]: Selectivity index, ratio of ED50 for human HepG2 cells to MIC for Escherichia coli K-12 W3110 ATCC 27325. The class given is toxicity. The following applies: read-out: Selectivity Index.
The subject of another data set is Staphylococcus aureus. The data set can be described thus: Antibacterial activity against Staphylococcus aureus 3R7089 strain Oxford/ATCC 9144 incubated for 16 hrs under shaking condition. Type of data set: functional. The note with it: 3R7089 strain Oxford/ATCC 9144, 16 h. In outline:
as §1

For data set [11], the system named is Staphylococcus epidermidis. The data set can be described thus: Antibacterial activity against Staphylococcus epidermidis clinical isolate incubated for 16 hrs under shaking condition. The class given is functional. In outline: as §1
Data set [12] in a line: Hemolytic activity against human erythrocytes measured after 1 hr. The note with it: read-out: HD50. The class given is ADME, cell-based, Erythrocyte.
A short description of data set [13]: Cytotoxicity against mouse NIH/3T3 cells by MTS assay. Type of data set: cell-based, NIH3T3. The note with it: read-out: ID50 (the source's name). Background: Tetrazolium dyes change colour on reduction, which living cells bring about.

SMILES strings stand for the structures. Values after ≈ are worked out from the molar mass of the structure shown. Square brackets hold non-standard residues; d marks the D form. Peptide text beside a SMILES is read from it. Gly(N-2-aminoethyl) = NCCNCC(=O)O; Nspe = C[C@H](NCC(=O)O)c1ccccc1; Nphe = O=C(O)CNCc1ccccc1; Nlys = NCCCCNCC(=O)O

The MIC is the lowest concentration found to suppress growth. Higher therefore signals a need for much substance. Turning to `C[C@@H](c1ccccc1)N(CC(N)=O)C(=O)CN(C(=O)CN(CCN)C(=O)CN(C(=O)CN(C(=O)CNCCN)[C@@H](C)c1ccccc1)[C@@H](C)c1ccccc1)[C@@H](C)c1ccccc1`, the selectivity ratio in data set [1], in data set [2], in [4], in data set [5], in data set [6] and in data set [8] was 1 throughout. For the same compound, the selectivity ratio in data set [9] and in data set [10] was 1 each time. The CC50 at 24 h in data set [3] and in data set [7] was more than 100 µM in each case. The MIC (against Escherichia coli; against Pseudomonas aeruginosa; against Staphylococcus aureus; in data set [11]) was more than 100 µM each time.
For `N=C(N)NCCCCNCC(=O)N(CC(=O)N(CC(=O)N(CCCCNC(=N)N)CC(=O)N(CC(=O)N(CC(=O)N(CCCCNC(=N)N)CC(=O)N(CC(=O)N(CC(=O)N(CCCCNC(=N)N)CC(=O)N(CC(=O)N(CC(N)=O)Cc1cccc(F)c1)Cc1cccc(F)c1)Cc1cccc(F)c1)Cc1cccc(F)c1)Cc1cccc(F)c1)Cc1cccc(F)c1)Cc1cccc(F)c1)Cc1cccc(F)c1`, the selectivity ratio in data set [1] turned out to be 11; in data set [2], 14; in data set [4], 2; in [5] it was 2; in data set [6], 11; in [8], 14. Further, the selectivity ratio in [9] and in [10] was 2 each time. The CC50 at 24 h in data set [3] was determined as 28 µM; in [7] it was 21 µM. The MIC in the data set with Escherichia coli worked out at 13 µM (≈ 26.3 µg/mL); in the data set on Pseudomonas aeruginosa, 13 µM (≈ 26.3 µg/mL); with Staphylococcus aureus it was 2 µM (≈ 4.04 µg/mL); in data set [11], 2 µM (≈ 4.04 µg/mL).
Consider `NCCNCC(=O)N(CC(=O)N(CC(=O)N(CCN)CC(=O)N(CC(=O)N(CC(N)=O)Cc1ccccc1)Cc1ccccc1)Cc1ccccc1)Cc1ccccc1` (H-[Gly(N-2-aminoethyl)][Nphe][Nphe][Gly(N-2-aminoethyl)][Nphe][Nphe]-NH2), for which the selectivity ratio in data set [1], in data set [2], in [4], in data set [5], in [6] and in data set [8] was 1 throughout. Besides, the selectivity ratio in data set [9] and in data set [10] was 1 each time. The CC50 at 24 h in data set [3] and in [7] was more than 100 µM each time. The MIC (in the data set on Escherichia coli; against Pseudomonas aeruginosa; in the data set with Staphylococcus aureus; in [11]) was more than 100 µM each time.
In the case of `NCCNCC(=O)N(CC(=O)N(CC(=O)N(CCN)CC(=O)N(CC(=O)N(CC(=O)N(CCN)CC(=O)N(CC(=O)N(CC(N)=O)Cc1ccccc1)Cc1ccccc1)Cc1ccccc1)Cc1ccccc1)Cc1ccccc1)Cc1ccccc1` (H-[Gly(N-2-aminoethyl)][Nphe][Nphe][Gly(N-2-aminoethyl)][Nphe][Nphe][Gly(N-2-aminoethyl)][Nphe][Nphe]-NH2), the selectivity ratio in data set [1] was found to be 8; in data set [2], 1; in data set [4], 1; in data set [5] it was 1; in data set [6], 1; in data set [8], 8. Also, the selectivity ratio in data set [9] and in data set [10] was 1 throughout. The CC50 at 24 h in data set [3] and in data set [7] was more than 100 µM in each case. Also, the MIC (against Escherichia coli; against Pseudomonas aeruginosa; in data set [11]) was more than 100 µM throughout.
In the case of `NCCCCNCC(=O)N(CC(=O)N(CC(=O)N(CCCCN)CC(=O)N(CC(=O)N(CC(N)=O)Cc1ccccc1)Cc1ccccc1)Cc1ccccc1)Cc1ccccc1` (H-[Nlys][Nphe][Nphe][Nlys][Nphe][Nphe]-NH2), the selectivity ratio in data set [1], in data set [2], in [4], in [5], in [6] and in [8] was 1 in each case. In addition, the selectivity ratio in data set [9] and in data set [10] was 1 in each case. Moreover, the CC50 at 24 h in [3] and in data set [7] was more than 100 µM each time. For the same compound, the MIC (against Escherichia coli; with Pseudomonas aeruginosa; against Staphylococcus aureus; in data set [11]) was more than 100 µM in each case.
As to `C[C@@H](c1ccccc1)N(CC(N)=O)C(=O)CN(C(=O)CN(CCCCN)C(=O)CN(C(=O)CN(C(=O)CN(CCCCN)C(=O)CN(C(=O)CN(C(=O)CN(CCCCN)C(=O)CN(C(=O)CN(C(=O)CNCCCCN)[C@@H](C)c1ccccc1)[C@@H](C)c1ccccc1)[C@@H](C)c1ccccc1)[C@@H](C)c1ccccc1)[C@@H](C)c1ccccc1)[C@@H](C)c1ccccc1)[C@@H](C)c1ccccc1` (H-[Nlys][Nspe][Nspe][Nlys][Nspe][Nspe][Nlys][Nspe][Nspe][Nlys][Nspe][Nspe]-NH2), the selectivity ratio in [1] was determined as 15; in data set [8], 10. Besides, the HC50 at 1 h in data set [12] was determined as 100 µM. The CC50 in data set [13] is 5.1 µM.
`CC(c1ccccc1)N(CC(=O)N(CCCCN)CC(=O)N(CC(=O)N(CC(=O)N(CCCCN)CC(=O)N(CC(=O)N(CC(N)=O)[C@@H](C)c1ccccc1)[C@@H](C)c1ccccc1)Cc1ccc(F)cc1)Cc1ccc(F)cc1)C(=O)CN(C(=O)CN(CCCCN)C(=O)CN(Cc1ccc(F)cc1)C(=O)CN(Cc1ccc(F)cc1)C(=O)CNCCCCN)[C@@H](C)c1ccccc1` (single isomer, unassigned): the selectivity ratio in [1] came out at 28; in data set [2], 100; in [4] it was 2; in data set [5], 13; in [6], 55; in data set [8], 50. Moreover, in [10], the selectivity ratio was 9. The CC50 at 24 h is more than 100 µM in data set [3] and 55 µM in data set [7]. Moreover, the minimal inhibitory concentration (MIC) against Escherichia coli came to 6 µM (≈ 11 µg/mL); with Pseudomonas aeruginosa it was 50 µM (≈ 91.8 µg/mL); against Staphylococcus aureus it was 2 µM (≈ 3.67 µg/mL); in [11], 1 µM (≈ 1.84 µg/mL).
For `CCCCCN(CC(=O)N(CC(=O)N(CC(=O)N(CCCCN)CC(=O)N(CC(=O)N(CC(N)=O)[C@@H](C)c1ccccc1)[C@@H](C)c1ccccc1)C(C)c1ccccc1)[C@@H](C)c1ccccc1)C(=O)CN(C(=O)CN(C(=O)CN(CCCCN)C(=O)CN(C(=O)CN(C(=O)CNCCCCN)[C@@H](C)c1ccccc1)C(C)c1ccccc1)[C@@H](C)c1ccccc1)C(C)c1ccccc1` (single isomer, unassigned), the selectivity ratio worked out at 4 in data set [1], 10 in [2], 11 in [6] and 3 in data set [8]. Also, the CC50 at 24 h in [3] came to 20 µM; in data set [7], 22 µM. Besides, the MIC against Escherichia coli is more than 100 µM; in the data set on Pseudomonas aeruginosa, more than 100 µM; against Staphylococcus aureus, 6 µM (≈ 10.9 µg/mL); in data set [11], 2 µM (≈ 3.64 µg/mL).
Take `CCCCCNCC(=O)N(CC(=O)N(CC(=O)N(CCCCC)CC(=O)N(CC(=O)N(CC(=O)N(CCCCN)CC(=O)N(CC(=O)N(CC(=O)N(CCCCN)CC(=O)N(CC(=O)N(CC(N)=O)[C@@H](C)c1ccccc1)[C@@H](C)c1ccccc1)C(C)c1ccccc1)[C@@H](C)c1ccccc1)C(C)c1ccccc1)[C@@H](C)c1ccccc1)C(C)c1ccccc1)[C@@H](C)c1ccccc1` (single isomer, unassigned): the selectivity ratio in [1] is 9; in [2] it was 20; in data set [6], 18; in data set [8], 10. Also, the values for the CC50 at 24 h in [3] and in data set [7] were 20 µM and 18 µM, respectively. The minimal inhibitory concentration (MIC) was more than 100 µM in the data set on Escherichia coli, more than 100 µM against Pseudomonas aeruginosa, 2 µM (≈ 3.63 µg/mL) with Staphylococcus aureus and 1 µM (≈ 1.82 µg/mL) in data set [11].
